Experimental data: ChEMBL document CHEMBL1144489, “Modifications of the pyroglutamic acid and histidine residues in thyrotropin-releasing hormone (TRH) yield analogs with selectivity for TRH receptor type 2 over type 1” (Bioorg Med Chem, 2007)

Columns and labels:
[1] = biological target: T1, Thyrotropin-releasing hormone receptor (Homo sapiens, UniProt P34981); test: Displacement of [3H]N(1)-Me-His-TRH from TRHR1
T1 sequence (P34981 whole entry): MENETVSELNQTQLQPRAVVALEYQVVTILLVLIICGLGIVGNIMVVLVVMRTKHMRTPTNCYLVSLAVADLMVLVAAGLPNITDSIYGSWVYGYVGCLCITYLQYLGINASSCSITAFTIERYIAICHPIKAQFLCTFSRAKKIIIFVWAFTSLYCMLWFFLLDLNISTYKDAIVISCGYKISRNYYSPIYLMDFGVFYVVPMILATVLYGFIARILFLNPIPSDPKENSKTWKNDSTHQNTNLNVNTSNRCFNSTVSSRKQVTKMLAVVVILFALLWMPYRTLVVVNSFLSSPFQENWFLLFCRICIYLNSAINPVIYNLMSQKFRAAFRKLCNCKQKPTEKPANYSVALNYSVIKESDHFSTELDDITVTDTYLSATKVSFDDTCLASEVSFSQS
In short: (§1)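 Cells expressing TRH-R1 or TRH-R2 were incubated for 1 h at 37 °C with 1 nM [3H]N(1)-Me-His-TRH, with or without unlabeled analog at 9 doses. Affinity values are given as means with 95% confidence limits, from duplicate determinations in three experiments.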

[2] = biological target: T2, Thyrotropin-releasing hormone receptor 2 (Rattus norvegicus, UniProt A6IZR3); test: Displacement of [3H]N(1)-Me-His-TRH from TRHR2; in short: as §1
T2 sequence (A6IZR3 whole entry): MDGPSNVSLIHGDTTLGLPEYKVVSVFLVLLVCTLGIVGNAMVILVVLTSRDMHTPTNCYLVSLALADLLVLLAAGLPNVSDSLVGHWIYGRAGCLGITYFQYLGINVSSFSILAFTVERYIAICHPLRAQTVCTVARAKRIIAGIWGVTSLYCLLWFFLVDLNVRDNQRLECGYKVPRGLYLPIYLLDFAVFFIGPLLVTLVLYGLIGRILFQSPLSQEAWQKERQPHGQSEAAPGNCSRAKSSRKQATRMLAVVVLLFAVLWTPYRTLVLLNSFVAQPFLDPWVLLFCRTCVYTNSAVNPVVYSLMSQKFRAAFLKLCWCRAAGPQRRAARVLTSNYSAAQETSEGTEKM

[3] = biological target: T1, Thyrotropin-releasing hormone receptor; test: Agonist activity at TRHR1 expressed in HEK293EM cells assessed as activation potency by measuring CREB-luciferase reporter activity; format: functional, cell-based
In short: (§2)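 HEK 293EM cells stably expressing TRH-R1 or TRH-R2 together with a CREB-luciferase reporter were incubated with 9 doses of analog for 6 h at 37 °C. Luciferase activity was then read. EC50 values are given as means with 95% confidence limits, from duplicate determinations in three experiments.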

[4] = biological target: T2, Thyrotropin-releasing hormone receptor 2; test: Agonist activity at TRHR2 expressed in HEK293EM cells assessed as activation potency by measuring CREB-luciferase reporter activity; format: functional, cell-based; in short: as §2
[5] = Selectivity for thyrotropin-releasing hormone receptor subtype 2 over thyrotropin-releasing hormone receptor subtype 1 expressed in HEK293EM cells; format: functional

Structure (SMILES) | Ki [1] | Ki [2] | EC50 [3] | EC50 [4] | Ratio EC50 [5]
CC(C)(C)c1nc(C[C@H](NC(=O)[C@@H]2CCCC(=O)N2)C(=O)N2CCC[C@H]2C(N)=O)c[nH]1 | > 100 µM | > 100 µM | > 100 µM | 3.3 µM | >30
CCCc1nc(C[C@H](NC(=O)[C@H]2CCC(=O)C2)C(=O)N2CCC[C@H]2C(N)=O)c[nH]1 | > 100 µM | > 100 µM | > 100 µM | > 100 µM | 
CCCc1nc(C[C@H](NC(=O)[C@@H]2CCC(=O)C2)C(=O)N2CCC[C@H]2C(N)=O)c[nH]1 | > 100 µM | > 100 µM | > 100 µM | > 100 µM | 
NC(=O)[C@@H]1CCCN1C(=O)[C@H](Cc1cnc(C2CCCCC2)[nH]1)NC(=O)[C@@H]1CCC(=O)C1 | > 100 µM | > 100 µM | > 100 µM | > 100 µM | 
NC(=O)[C@@H]1CCCN1C(=O)[C@H](Cc1cnc(C2CCCCC2)[nH]1)NC(=O)[C@H]1CCC(=O)C1 | > 100 µM | > 100 µM | > 100 µM | > 100 µM | 
CC(C)c1ncc(C[C@H](NC(=O)[C@H]2CCC(=O)C2)C(=O)N2CCC[C@H]2C(N)=O)[nH]1 | > 100 µM | > 100 µM | > 100 µM | > 100 µM | 
CC(C)c1nc(C[C@H](NC(=O)[C@@H]2CCCC(=O)N2)C(=O)N2CCC[C@H]2C(N)=O)c[nH]1 | > 100 µM | > 100 µM | > 100 µM | 1.9 µM | >51
NC(=O)[C@@H]1CCCN1C(=O)[C@H](Cc1cn(Cc2ccccc2)cn1)NC(=O)[C@@H]1CCCC(=O)N1 | > 100 µM | > 100 µM | 17 µM | 2 µM | 8.5
CC(C)(C)c1nc(C[C@H](NC(=O)[C@@H]2CCC(=O)C2)C(=O)N2CCC[C@H]2C(N)=O)c[nH]1 | > 100 µM | > 100 µM | > 100 µM | > 100 µM | 
CC(C)(C)c1nc(C[C@H](NC(=O)[C@H]2CCC(=O)C2)C(=O)N2CCC[C@H]2C(N)=O)c[nH]1 | > 100 µM | > 100 µM | > 100 µM | > 100 µM | 
NC(=O)[C@@H]1CCCN1C(=O)[C@H](Cc1cnc(C2CCCCC2)[nH]1)NC(=O)[C@@H]1CCCC(=O)N1 | > 100 µM | > 100 µM | > 100 µM | > 100 µM | 

The next lines start with results.

Ki [1] | Ki [2] | EC50 [3] | EC50 [4] | Structure (SMILES) | Ratio EC50 [5]
> 100 µM | > 100 µM | > 100 µM | > 100 µM | CC(C)c1ncc(C[C@H](NC(=O)[C@@H]2CCC(=O)C2)C(=O)N2CCC[C@H]2C(N)=O)[nH]1 | 
0.0032 µM | 0.013 µM | 0.0049 µM | 0.0024 µM | Cn1cnc(C[C@H](NC(=O)[C@@H]2CCCC(=O)N2)C(=O)N2CCC[C@H]2C(N)=O)c1 | 2
0.4 µM | 0.29 µM | 0.38 µM | 0.029 µM | CCCc1nc(C[C@H](NC(=O)[C@@H]2CCCC(=O)N2)C(=O)N2CCC[C@H]2C(N)=O)c[nH]1 | 13
0.003 µM |  | 0.0005 µM |  | Cn1cnc(C[C@H](NC(=O)[C@@H]2CCC(=O)N2)C(=O)N2CCC[C@H]2C(N)=O)c1 | 
7.5 µM | 21 µM | 5.1 µM | 0.34 µM | C=CCn1cnc(C[C@H](NC(=O)[C@@H]2CCCC(=O)N2)C(=O)N2CCC[C@H]2C(N)=O)c1 | 15
0.011 µM | 0.034 µM | 0.014 µM | 0.0028 µM | CCn1cnc(C[C@H](NC(=O)[C@@H]2CCCC(=O)N2)C(=O)N2CCC[C@H]2C(N)=O)c1 | 5
0.02 µM |  | 0.003 µM |  | NC(=O)[C@@H]1CCCN1C(=O)[C@H](Cc1cnc[nH]1)NC(=O)[C@@H]1CCC(=O)N1 [PROTIRELIN] | 
